Calls of active or inactive are those of the source. The rule behind the calls is not given here.
What was measured:
Influenza A virus [1] = experiment: Antimicrobial activity against Influenza A virus (A/Puerto Rico/8/34(H1N1)) infected in BALB/c mouse assessed as reduction in viral titer in lung at 0.24 mg/kg, itn administered 11 hrs post infection measured after 83 hrs post infection; format: functional, organism-based; parameters: dose 0.24 mg/kg; details: A/Puerto Rico/8/1934(H1N1)
Summary of the method: (§1)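 BALB/c mice infected intranasally with A/PR/8/34 at 30 PFU. Intranasal dosing at 0.5 μmol/kg began at 11 hpi, either repeated twice daily or given once followed by twice-daily saline. Lungs (n = 3) were taken at 35, 59 and 83 hpi and homogenized. Titers were measured by MDCK plaque assay as log10 PFU/lungs. Two-way ANOVA and Dunnett test were applied.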

Influenza A virus [2] = experiment: Antimicrobial activity against Influenza A virus (A/Puerto Rico/8/34(H1N1)) infected in BALB/c mouse assessed as reduction in viral titer in lung at 0.24 mg/kg, itn administered 11 hrs post infection measured after 35 hrs post infection; format: functional, organism-based; parameters: dose 0.24 mg/kg; details: A/Puerto Rico/8/1934(H1N1); summary of the method: as §1
Influenza A virus [3] = experiment: Antimicrobial activity against Influenza A virus (A/Puerto Rico/8/34(H1N1)) infected in BALB/c mouse assessed as increase in mouse survival at 0.17 mg/kg, itn for 12 hrs post infection; format: functional, organism-based; parameters: dose 0.17 mg/kg; details: A/Puerto Rico/8/1934(H1N1)
Influenza A virus [4] = experiment: Antimicrobial activity against Influenza A virus (A/Puerto Rico/8/34(H1N1)) infected in BALB/c mouse assessed as increase in mouse survival at 0.71 mg/kg, itn administered for 7 days before infection; format: functional, organism-based; parameters: dose 0.71 mg/kg; details: A/Puerto Rico/8/1934(H1N1)
Influenza A virus [5] = experiment: Antimicrobial activity against Influenza A virus (A/Puerto Rico/8/34(H1N1)) infected in BALB/c mouse assessed as reduction in viral titer in lung at 0.027 mg/kg, itn after 11 hrs post infection; format: functional, organism-based; parameters: dose 0.027 mg/kg; details: A/Puerto Rico/8/1934(H1N1), TDE = time-dependent effect
Summary of the method: (§2)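 BALB/c mice infected intranasally with A/PR/8/34 at 30 PFU. Oral drug was given twice daily from 11 hpi with intranasal saline at 11 hpi, or a single intranasal dose at 11 hpi with oral saline on the same schedule. Lungs (n = 3) were harvested at 35, 59 and 83 hpi. Titers were measured by MDCK plaque assay, log10 PFU/lungs.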

Influenza B virus [6] = experiment: Antimicrobial activity against Influenza B virus (B/Hong Kong/05/1972) infected in BALB/c mouse assessed as increase in mouse survival at 0.23 mg/kg, itn administered for 7 days before infection; format: functional, organism-based; parameters: dose 0.23 mg/kg
Influenza A virus [7] = experiment: Antimicrobial activity against Influenza A virus (A/Puerto Rico/8/34(H1N1)) infected in BALB/c mouse assessed as increase in mouse survival at 0.085 mg/kg, itn administered for 7 days before infection; format: functional, organism-based; parameters: dose 0.085 mg/kg; details: A/Puerto Rico/8/1934(H1N1)
Influenza A virus [8] = experiment: Antimicrobial activity against Influenza A virus (A/Puerto Rico/8/34(H1N1)) infected in BALB/c mouse assessed as increase in mouse survival at 0.017 mg/kg, itn administered 11 hrs post infection for 5 days […] infection; format: functional, organism-based; parameters: dose 0.017 mg/kg; details: A/Puerto Rico/8/1934(H1N1)
Summary of the method: (§3)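 Female BALB/c mice (5–6 weeks) infected intranasally with A/PR/8/34 at 100 PFU, n = 10 per group. Each mouse got one intranasal dose at 11 hpi plus oral doses twice daily from 11 hpi to 120 hpi. Drug went by one route and saline by the other, all in saline vehicle. Survival was followed daily to day 20 and analysed by Kaplan-Meier with a log-rank test against the saline group.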

Influenza B virus [9] = experiment: Antimicrobial activity against Influenza B virus (B/Hong Kong/05/1972)infected in BALB/c mouse assessed as increase in mouse survival at 0.076 mg/kg, itn administered for 7 days before infection; format: functional, organism-based; parameters: dose 0.076 mg/kg
Influenza A virus [10] = experiment: Antimicrobial activity against Influenza A virus (A/Puerto Rico/8/34(H1N1)) infected in BALB/c mouse assessed as increase in mouse survival at 0.17 mg/kg, itn for 7 days post infection; format: functional, organism-based; parameters: dose 0.17 mg/kg; details: A/Puerto Rico/8/1934(H1N1)
Influenza A virus [11] = experiment: Antimicrobial activity against Influenza A virus (A/Puerto Rico/8/34(H1N1)) infected in BALB/c mouse assessed as increase in mouse survival at 0.17 mg/kg, itn for 4 days post infection; format: functional, organism-based; parameters: dose 0.17 mg/kg; details: A/Puerto Rico/8/1934(H1N1)
Influenza B virus [12] = experiment: Antimicrobial activity against Influenza B virus (B/Hong Kong/05/1972) infected in BALB/c mouse assessed as increase in mouse survival at 0.23 mg/kg, itn administered for 7 days before infection measured at day 20; format: functional
Influenza A virus [13] = experiment: Antimicrobial activity against Influenza A virus (A/Puerto Rico/8/34(H1N1)) infected in BALB/c mouse assessed as increase in mouse survival at 0.095 mg/kg, itn administered for 7 days before infection; format: functional, organism-based; parameters: dose 0.095 mg/kg; details: A/Puerto Rico/8/1934(H1N1)
Influenza A virus [14] = experiment: Antimicrobial activity against Influenza A virus (A/Puerto Rico/8/34(H1N1)) infected in BALB/c mouse assessed as increase in mouse survival at 0.017 mg/kg, itn administered 11 hrs post infection for 5 days […] infection measured on day 20; format: functional, A/Puerto Rico/8/1934(H1N1); summary of the method: as §3
Influenza A virus [15] = experiment: Antimicrobial activity against oseltamivir-sensitive influenza A virus (A/Yokohama/67/2006 (H1N1)) clone 1 infected in BALB/c mouse assessed as reduction in viral titer in lung at 0.080 mg/kg, itn administered 13 hrs post infection measured after 61 hrs post infection; format: functional, organism-based; parameters: dose 0.08 mg/kg
Summary of the method: (§4)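 Female BALB/c mice infected intranasally with A/Yokohama/67/2006 clone 1. From 13 hpi they received either a single intranasal dose (0.057 or 0.17 μmol/kg) or 1.0 or 10 mg/kg oral twice daily. Lung titers measured at 37, 61 and 85 hpi by MDCK plaque assay, log10 PFU/lungs (n = 3). Detection limit 2.4.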

Influenza A virus [16] = experiment: Antimicrobial activity against Influenza A virus (A/Puerto Rico/8/34(H1N1)) infected in BALB/c mouse assessed as reduction in viral titer in lung at 0.080 mg/kg, itn after 11 hrs post infection; format: functional, organism-based; parameters: dose 0.08 mg/kg; details: A/Puerto Rico/8/1934(H1N1), TDE = time-dependent effect; summary of the method: as §2
Influenza A virus [17] = experiment: Antimicrobial activity against Influenza A virus (A/Puerto Rico/8/34(H1N1)) infected in BALB/c mouse assessed as increase in mouse survival at 0.17 mg/kg, itn for 1 day post infection; format: functional, organism-based; parameters: dose 0.17 mg/kg; details: A/Puerto Rico/8/1934(H1N1)
Influenza B virus [18] = experiment: Antimicrobial activity against Influenza B virus (B/Malaysia/2506/2004) infected itn dosed Mustela putorius furo assessed as nasal viral titer treated after 4 hrs post infection measured after 3 days; format: functional, organism-based
Summary of the method: (§5)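 Ferrets (600–800 g), seronegative by hemagglutination inhibition, anaesthetized with ketamine/xylazine and infected with B/Malaysia/2506/2004, 1,000 PFU/100 μl. From 4 hpi they received either a single intranasal dose (saline, 0.05 or 0.5 μmol/kg) or 25 mg/kg oral twice daily. Nasal wash titers measured by MDCK plaque assay on days 1, 2 and 3, log10 PFU/ml (n = 5). Undetectable samples entered at the lower limit of detection.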

Influenza B virus [19] = experiment: Antimicrobial activity against Influenza B virus (B/Hong Kong/05/1972) infected in BALB/c mouse assessed as increase in mouse survival at 0.71 mg/kg, itn administered for 7 days before infection; format: functional, organism-based; parameters: dose 0.71 mg/kg
Influenza A virus [20] = experiment: Antimicrobial activity against oseltamivir-sensitive influenza A virus (A/Yokohama/67/2006 (H1N1)) clone 1 infected in BALB/c mouse assessed as reduction in viral titer in lung at 0.080 mg/kg, itn administered post 13 hrs infection measured after 85 hrs post infection; format: functional, organism-based; parameters: dose 0.08 mg/kg; summary of the method: as §4
Influenza A virus [21] = experiment: Antimicrobial activity against Influenza A virus (A/Puerto Rico/8/34(H1N1)) infected in BALB/c mouse assessed as increase in mouse survival at 0.76 mg/kg, itn administered for 7 days before infection; format: functional, organism-based; parameters: dose 0.76 mg/kg; details: A/Puerto Rico/8/1934(H1N1)
Influenza A virus [22] = experiment: Antimicrobial activity against Influenza A virus (A/Puerto Rico/8/34(H1N1)) infected in BALB/c mouse assessed as increase in mouse survival at 0.25 mg/kg, itn administered for 7 days before infection; format: functional, organism-based; parameters: dose 0.25 mg/kg; details: A/Puerto Rico/8/1934(H1N1)
Influenza A virus [23] = experiment: Antimicrobial activity against Influenza A virus (A/Puerto Rico/8/34(H1N1)) infected in BALB/c mouse assessed as reduction in viral titer in lung at 0.24 mg/kg, itn administered 11 hrs post infection measured after 59 hrs post infection; format: functional, organism-based; parameters: dose 0.24 mg/kg; details: A/Puerto Rico/8/1934(H1N1); summary of the method: as §1
Influenza B virus [24] = experiment: Antimicrobial activity against Influenza B virus (B/Malaysia/2506/2004) infected itn dosed Mustela putorius furo assessed as nasal viral titer treated after 4 hrs post infection measured after 1 day; format: functional, organism-based; summary of the method: as §5
Influenza B virus [25] = experiment: Antimicrobial activity against Influenza B virus (B/Malaysia/2506/2004) infected itn dosed Mustela putorius furo assessed as nasal viral titer treated after 4 hrs post infection measured after 2 days; format: functional, organism-based; summary of the method: as §5
Influenza A virus [26] = experiment: Antimicrobial activity against Influenza A virus (A/Puerto Rico/8/34(H1N1)) infected in BALB/c mouse assessed as increase in mouse survival at 0.37 mg/kg, itn administered for 7 days before infection; format: functional, organism-based; parameters: dose 0.37 mg/kg; details: A/Puerto Rico/8/1934(H1N1)
Summary of the method: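 Single intranasal dose in saline (50 μl) given to anesthetized female BALB/c mice 7 days before intranasal infection with A/PR/8/34 at 500 PFU, n = 12. Survival was checked daily to day 20. Groups were compared with saline controls by Kaplan-Meier and log-rank test, with Bonferroni adjustment where needed.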

Influenza A virus [27] = experiment: Antimicrobial activity against oseltamivir-sensitive influenza A virus (A/Yokohama/67/2006 (H1N1)) clone 1 infected in BALB/c mouse assessed as reduction in viral titer in lung at 0.080 mg/kg, itn administered 13 hrs post infection measured after 37 hrs post infection; format: functional, organism-based; parameters: dose 0.08 mg/kg; summary of the method: as §4
Influenza A virus [28] = experiment: Antimicrobial activity against Influenza A virus (A/Puerto Rico/8/34(H1N1)) infected in BALB/c mouse assessed as increase in mouse survival at 0.18 mg/kg, itn administered for 7 days before infection; format: functional, organism-based; parameters: dose 0.18 mg/kg; details: A/Puerto Rico/8/1934(H1N1)
[29] = Half life in human; format: ADME, organism-based; details: in vivo

## CCCCCCCC(=O)OC[C@@H](O)[C@@H](OC)[C@@H]1OC(C(=O)O)=C[C@H](NC(=N)N)[C@H]1NC(C)=O [LANINAMIVIR OCTANOATE]
Influenza A virus [1]
  Activity: Active
Influenza A virus [2]
  Activity: Active
Influenza A virus [3]
  Activity: Active
Influenza A virus [4]
  Activity: Active
Influenza A virus [5]
  Activity: tde
Influenza B virus [6]
  Activity: Active
Influenza A virus [7]
  Activity: Active
Influenza A virus [8]
  Activity: Active
Influenza B virus [9]
  Activity: Active
Influenza A virus [10]
  Activity: Active
Influenza A virus [11]
  Activity: Active
Influenza B virus [12]
  Activity: 82%
Influenza A virus [13]
  Activity: Active
Influenza A virus [14]
  Activity: 30%
Influenza A virus [15]
  Activity: Active
Influenza A virus [16]
  Activity: tde
Influenza A virus [17]
  Activity: Active
Influenza B virus [18]
  Activity: Dose-dependent effect
Influenza B virus [19]
  Activity: Active
Influenza A virus [20]
  Activity: Active
Influenza A virus [21]
  Activity: Active
Influenza A virus [22]
  Activity: Active
Influenza A virus [23]
  Activity: Active
Influenza B virus [24]
  Activity: Dose-dependent effect
Influenza B virus [25]
  Activity: Dose-dependent effect
Influenza A virus [26]
  Activity: Active
Influenza A virus [27]
  Activity: Active
Influenza A virus [28]
  Activity: Active

## CC(=O)N[C@H]1[C@H]([C@H](O)[C@H](O)CO)OC(C(=O)O)=C[C@@H]1N=C(N)N [ZANAMIVIR]
[29]
  half-life: 2.8 h
